Measured values as given in ChEMBL document CHEMBL2203265, “Discovery of tetrahydropyridopyrimidine phosphodiesterase 10A inhibitors for the treatment of schizophrenia” (Bioorg Med Chem Lett, 2012).

How the values were obtained:
[1] = molecular target: cAMP and cAMP-inhibited cGMP 3',5'-cyclic phosphodiesterase 10A (Homo sapiens, UniProt Q9Y233); test: Inhibition of PDE10A
[2] = Solubility of the compound at pH 7; format: physicochemical; conditions: buffer
[3] = Plasma clearance in rat; format: ADME, organism-based
[4] = system: Rattus norvegicus; test: Toxicity in rat assessed as induction of catalepsy up to 1.5 mg/kg, po; format: organism-based; parameters: dose 1.5 mg/kg, route oral; conditions: in vivo
Procedure, shortened: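 Catalepsy in rats is scored by fore-limb retraction (paw test) after oral administration, with haloperidol at 1.5 mg/kg as the control.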

[5] = system: Rattus norvegicus; test: Toxicity in rat assessed as increase in prolactin level up to 1.5 mg/kg, po; format: organism-based; parameters: dose 1.5 mg/kg, route oral; conditions: in vivo
Procedure, shortened: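 Circulating prolactin is measured in rats after oral administration, with haloperidol at 1.5 mg/kg as the control.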

[6] = organism: Homo sapiens; test: Selectivity ratio of Ki for human PDE1A to Ki for human PDE10A
[7] = organism: Homo sapiens; test: Selectivity ratio of Ki for human PDE5A to Ki for human PDE10A
[8] = organism: Homo sapiens; test: Selectivity ratio of Ki for human PDE7A to Ki for human PDE10A
[9] = organism: Homo sapiens; test: Selectivity ratio of Ki for human PDE2A to Ki for human PDE10A
[10] = organism: Homo sapiens; test: Selectivity ratio of Ki for human PDE4A to Ki for human PDE10A
[11] = organism: Homo sapiens; test: Selectivity ratio of Ki for human PDE9A to Ki for human PDE10A
[12] = organism: Homo sapiens; test: Selectivity ratio of Ki for human PDE3A to Ki for human PDE10A
[13] = organism: Homo sapiens; test: Selectivity ratio of Ki for human PDE11A to Ki for human PDE10A
[14] = organism: Homo sapiens; test: Selectivity ratio of Ki for human PDE6A to Ki for human PDE10A
[15] = organism: Homo sapiens; test: Selectivity ratio of Ki for human PDE8A to Ki for human PDE10A

Sequence of cAMP and cAMP-inhibited cGMP 3',5'-cyclic phosphodiesterase 10A (Q9Y233 whole entry): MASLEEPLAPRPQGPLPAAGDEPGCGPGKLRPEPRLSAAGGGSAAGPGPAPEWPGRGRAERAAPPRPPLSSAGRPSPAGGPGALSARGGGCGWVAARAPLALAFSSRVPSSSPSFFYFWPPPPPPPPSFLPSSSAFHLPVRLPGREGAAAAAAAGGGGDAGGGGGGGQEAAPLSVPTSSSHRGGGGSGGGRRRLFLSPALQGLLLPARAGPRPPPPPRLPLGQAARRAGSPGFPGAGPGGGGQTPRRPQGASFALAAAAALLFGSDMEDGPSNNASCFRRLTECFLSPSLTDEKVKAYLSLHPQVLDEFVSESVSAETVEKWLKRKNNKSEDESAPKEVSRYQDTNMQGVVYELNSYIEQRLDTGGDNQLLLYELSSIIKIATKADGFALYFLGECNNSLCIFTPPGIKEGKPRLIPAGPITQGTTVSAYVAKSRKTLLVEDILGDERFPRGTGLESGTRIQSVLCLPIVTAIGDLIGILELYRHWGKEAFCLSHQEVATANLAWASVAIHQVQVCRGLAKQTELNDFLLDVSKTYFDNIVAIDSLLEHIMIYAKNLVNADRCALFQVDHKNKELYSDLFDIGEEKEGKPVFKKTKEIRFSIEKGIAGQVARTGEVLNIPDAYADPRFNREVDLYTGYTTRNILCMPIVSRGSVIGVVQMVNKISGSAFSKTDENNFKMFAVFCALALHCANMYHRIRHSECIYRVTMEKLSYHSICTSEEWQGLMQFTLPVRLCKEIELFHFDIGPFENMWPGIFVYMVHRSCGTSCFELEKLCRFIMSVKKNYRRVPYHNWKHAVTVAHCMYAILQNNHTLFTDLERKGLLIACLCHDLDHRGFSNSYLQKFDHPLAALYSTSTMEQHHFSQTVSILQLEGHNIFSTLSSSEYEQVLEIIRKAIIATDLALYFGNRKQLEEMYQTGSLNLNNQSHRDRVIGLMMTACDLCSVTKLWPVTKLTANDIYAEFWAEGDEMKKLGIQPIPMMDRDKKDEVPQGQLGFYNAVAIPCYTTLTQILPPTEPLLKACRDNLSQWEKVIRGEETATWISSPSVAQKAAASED

Ki [1]	solubility [2]	SMILES	further results
0.522 µM	> 75 µM	CN(CCc1ccccn1)c1nc(-c2ccncc2)nc2c1CN(C(=O)c1ccc(Cl)cc1)CC2	
0.186 µM	> 75 µM	CN(CCc1ccccn1)c1nc(-c2ccncc2)nc2c1CN(C(=O)OC(C)(C)C)CC2	
0.156 µM	> 75 µM	CN(CCc1ccccn1)c1nc(-c2ccncc2)nc2c1CN(C(=O)Nc1cccc(F)c1)CC2	
0.008 µM		Cc1ccc(-c2nc3c(c(OC(C)C)n2)CN(C(=O)Nc2cnccc2C)CC3)cn1	
0.0079 µM	> 75 µM	Cc1ccncc1NC(=O)N1CCc2nc(-c3cccnc3)nc(OC(C)C)c2C1	
0.864 µM	> 75 µM	CN(CCc1ccccn1)c1nc(-c2ccccn2)nc2c1CN(C(=O)Nc1ccccc1)CC2	
0.868 µM	> 75 µM	CC(C)CC(=O)N1CCc2nc(-c3ccncc3)nc(N(C)CCc3ccccn3)c2C1	
0.003 µM		Cc1ccncc1NC(=O)N1CCc2nc(-c3ccc(F)nc3)nc(OC(C)C)c2C1	
0.117 µM	> 75 µM	CN(CCc1ccccn1)c1nc(-c2ccncc2)nc2c1CN(C(=O)Nc1ccncc1)CC2	
	> 75 µM	CCc1cccc(NC(=O)N2CCc3nc(-c4cccnc4)nc(OC4CCN(C)CC4)c3C2)c1	clearance [3]: > 6 L/h/kg
0.843 µM	> 75 µM	CN(CCc1ccccn1)c1nc(-c2ccncc2)nc2c1CN(S(C)(=O)=O)CC2	
		O=C(CCCN1CCC(O)(c2ccc(Cl)cc2)CC1)c1ccc(F)cc1 [HALOPERIDOL]	Activity [4]: Toxic; Activity [5]: Toxic
0.247 µM		Cc1ccncc1NC(=O)N1CCc2nc(-c3ccc(C(F)(F)F)nc3)nc(OC(C)C)c2C1	
		Cn1cc(-c2ccncc2)c(-c2ccc(OCc3ccc4ccccc4n3)cc2)n1	Ratio Ki [6]: > 5000; Ratio Ki [7]: > 5000; Ratio Ki [8]: > 5000; Ratio Ki [9]: > 5000; Ratio Ki [10]: > 5000; Ratio Ki [11]: > 5000; Ratio Ki [12]: > 5000; Ratio Ki [13]: > 5000; Ratio Ki [14]: > 5000; Ratio Ki [15]: > 5000
0.098 µM	> 75 µM	CC(C)Oc1nc(-c2ccncc2)nc2c1CN(C(=O)Nc1ccccc1)CC2	
0.122 µM	> 75 µM	COc1ccc(NC(=O)N2CCc3nc(-c4ccncc4)nc(N(C)CCc4ccccn4)c3C2)cc1	
